How the values were obtained:
Type in all cases: cell-based, porcine
LLC-PK1 cells [1] = experiment: JC-10 mitochondrial transmembrane potential assay; settings: for effect of cisplatin on ΔΨm: CDDP 20 μM alone
caspase-9 = experiment: Caspase-9 activity assay; settings: CDDP 20 μM alone, 24 h
How it was run: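 Supernatant was mixed 1:1 with HEPES pH 7.4 caspase buffer (CHAPS, glycerol, EDTA, 10 mM DTT) holding 100 μM Ac-LEHD-pNA. Incubation was 90 min at 37 °C, read as absorbance at 400 nm, with activity normalised to BCA total protein.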

LLC-PK1 cells [2] = experiment: CM-H2DCFDA general reactive oxygen species quantitation assay; settings: CDDP 20 μM alone, 24 h
How it was run: (§1)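 LLC-PK1 cells (M199, 10% FBS, 1% PS; 37 °C, 5% CO2) were seeded at 1×10^4 cells/well overnight. Probe loading was 5 μM CM-H2DCFDA for 30 min (general ROS) or 2.5 μM MitoSOX Red for 10 min (mitochondrial superoxide), then 3 PBS washes. […] After PBS washes, fluorescence was read in PBS at Ex/Em 485/535 nm (DCF) or 510/580 nm (MitoSOX). Three independent experiments.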

caspase-3 = experiment: Caspase-3 activity assay; settings: CDDP 20 μM alone, 24 h
LLC-PK1 cells [3] = experiment: MitoSOX Red mitochondrial superoxide detection assay; settings: CDDP 20 μM alone, 24 h
How it was run: as §1

SMILES | ΔΨm with positive control (LLC-PK1 cells [1]; FCCP 10 μM) | effect of cisplatin on caspase-9 activity (caspase-9) | effect of cisplatin on general ROS (LLC-PK1 cells [2]) | effect of cisplatin on ΔΨm (LLC-PK1 cells [1]; 6 h) | effect of cisplatin on ΔΨm (LLC-PK1 cells [1]; 24 h) | effect of cisplatin on ΔΨm (LLC-PK1 cells [1]; 48 h) | effect of cisplatin on caspase-3 activity (caspase-3) | effect of cisplatin on O2•− generated in mitochondria (LLC-PK1 cells [3])
N#CC(C#N)=NNc1ccc(OC(F)(F)F)cc1 [FCCP, Carbonyl cyanide-p-trifluoromethoxyphenylhydrazone] | depolarized ΔΨm | – | – | – | – | – | – | –
N.N.[Cl][Pt][Cl] [cisplatin, cis-Diamminedichloroplatinum (II), reference compound] | – | greatly elevated | increased | not significantly affected | substantial loss of the ΔΨm | nearly complete gradient collapse | greatly elevated | increased

Reference: publication PMC8853703 (Chemical research in toxicology, 2021)
